The compounds below were run on Vibrio harveyi BB721 quorum sensing luminescence, 9 h (assay: inhibitors of constitutive quorum-sensing luminescence in V. harveyi, dose response, counter-screen for AI-2 quorum sensing inhibitor project, strain BB721 constitutive-on, dry powder (AID 493104)).
How it was run: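 Buffer or medium: AB (autoinducer bioassay) medium. Material: V. harveyi BB721, constitutive-on quorum sensing strain. Times: 9 h exposure, 30 °C.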

First: O=C1C=C/C(=C/Br)O1
Second: C=Cn1c(C(=O)O)ccc1-c1ccc(CC)cc1
The AC50 of the first is 2.1-fold lower: 6.43 µM for the first, 13.8 µM for the second.

`CCc1ccc(S(=O)(=O)Nc2ccc(Br)cn2)cc1` and `Cc1cccc(NS(=O)(=O)c2ccc(Oc3ccccc3)cc2)n1` are within 1.5-fold of each other in AC50: 11.9 µM for the first, 12.4 µM for the second.

Work on `COc1cc(NC(=O)CN2C(=O)NC(c3ccccc3)(c3ccccc3)C2=O)cc(OC)c1` yielded an AC50 of 0.919 µM.

— PubChem BioAssay AID493104 (Broad Institute, 2011)
